From article PMC9217999 (Targeted Oncology, 2022)
Entries after “also recorded” stand apart in the source; their conditions may differ.

Assay: Safety and tolerability in iMATRIX-cobi Phase I/II study
Type: in vivo, human
Summary of the method: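 Patients aged 6 months to <30 years with relapsed/refractory solid tumors with MAPK pathway involvement. Oral test compound (20-mg tablet or suspension, with/without food) on Days 1–21 of 28-day cycles. Cumulative weekly weight-based dose rounded to 20 mg, capped at 60 mg/day. Rolling 6 escalation in cohorts of 3–6. Eye exams including OCT at baseline, cycle 1 Days 8/15, and each later cycle Day 1. All dosed patients evaluated.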

[1] = Dose escalation suspension (n = 26)
[2] = Dose escalation tablet (n = 18)

For `O=C(c1ccc(F)c(F)c1Nc1ccc(I)cc1F)N1CC(O)([C@@H]2CCCCN2)C1` [cobimetinib], the “DLTs (events)” value (0.6 mg/kg suspension) was “grade 1 chorioretinopathy”, the “DLTs (events)” value (1.0 mg/kg tablet) was “grade 3 headache; also recorded: grade 2 retinal detachment” and the “DLTs (events)” value (1.33 mg/kg suspension) was “grade 4 chorioretinopathy; also recorded: grade 1 serous retinal detachment”. For the same compound, the “Any treatment-related AE, G1” value [1] was 6 (23) n (%), the “Any treatment-related AE, G2” value [1] was 12 (46) n (%) and the “Any treatment-related AE, G3” value [1] was 4 (15) n (%). For the same compound, the “Any treatment-related AE, G4” value [1] was 1 (4) n (%), the “Treatment-related AE: ALT increased, G1” value [1] was 1 (4) n (%) and the “Treatment-related AE: ALT increased, G2” value [1] was 0 n (%). For the same compound, the “Treatment-related AE: ALT increased, G3” value [1] was 1 (4) n (%), the “Treatment-related AE: ALT increased, G4” value [1] was 0 n (%) and the “Treatment-related AE: AST increased, G1” value [1] was 1 (4) n (%). For the same compound, the “Treatment-related AE: AST increased, G2” value [1] was 0 n (%), the “Treatment-related AE: AST increased, G3” value [1] was 1 (4) n (%) and the “Treatment-related AE: AST increased, G4” value [1] was 0 n (%). For the same compound, the “Treatment-related AE: Abdominal pain, G1” value [1] was 2 (8) n (%), the “Treatment-related AE: Abdominal pain, G2” value [1] was 2 (8) n (%) and the “Treatment-related AE: Abdominal pain, G3” value [1] was 0 n (%). For the same compound, the “Treatment-related AE: Abdominal pain, G4” value [1] was 0 n (%), the “Treatment-related AE: Anemia, G1” value [1] was 1 (4) n (%) and the “Treatment-related AE: Anemia, G2” value [1] was 0 n (%). The “Treatment-related AE: Anemia, G3” value [1] was 0 n (%), the “Treatment-related AE: Anemia, G4” value [1] was 0 n (%) and the “Treatment-related AE: Asthenia, G1” value [1] was 0 n (%). For the same compound, the “Treatment-related AE: Asthenia, G2” value [1] was 0 n (%), the “Treatment-related AE: Asthenia, G3” value [1] was 0 n (%) and the “Treatment-related AE: Asthenia, G4” value [1] was 0 n (%). The “Treatment-related AE: Blood CPK increased, G1” value [1] was 2 (8) n (%), the “Treatment-related AE: Blood CPK increased, G2” value [1] was 1 (4) n (%) and the “Treatment-related AE: Blood CPK increased, G3” value [1] was 1 (4) n (%). For the same compound, the “Treatment-related AE: Blood CPK increased, G4” value [1] was 0 n (%), the “Treatment-related AE: Chorioretinopathy, G1” value [1] was 1 (4) n (%) and the “Treatment-related AE: Chorioretinopathy, G2” value [1] was 0 n (%). For the same compound, the “Treatment-related AE: Chorioretinopathy, G3” value [1] was 0 n (%), the “Treatment-related AE: Chorioretinopathy, G4” value [1] was 1 (4) n (%) and the “Treatment-related AE: Constipation, G1” value [1] was 1 (4) n (%). For the same compound, the “Treatment-related AE: Constipation, G2” value [1] was 0 n (%), the “Treatment-related AE: Constipation, G3” value [1] was 0 n (%) and the “Treatment-related AE: Constipation, G4” value [1] was 0 n (%). For the same compound, the “Treatment-related AE: Decreased appetite, G1” value [1] was 2 (8) n (%), the “Treatment-related AE: Decreased appetite, G2” value [1] was 0 n (%) and the “Treatment-related AE: Decreased appetite, G3” value [1] was 0 n (%). The “Treatment-related AE: Decreased appetite, G4” value [1] was 0 n (%), the “Treatment-related AE: Dermatitis acneiform, G1” value [1] was 4 (15) n (%) and the “Treatment-related AE: Dermatitis acneiform, G2” value [1] was 1 (4) n (%). The “Treatment-related AE: Dermatitis acneiform, G3” value [1] was 1 (4) n (%), the “Treatment-related AE: Dermatitis acneiform, G4” value [1] was 0 n (%) and the “Treatment-related AE: Diarrhea, G1” value [1] was 2 (8) n (%). The “Treatment-related AE: Diarrhea, G2” value [1] was 7 (27) n (%), the “Treatment-related AE: Diarrhea, G3” value [1] was 0 n (%) and the “Treatment-related AE: Diarrhea, G4” value [1] was 0 n (%). For the same compound, the “Treatment-related AE: Dry skin, G1” value [1] was 4 (15) n (%), the “Treatment-related AE: Dry skin, G2” value [1] was 0 n (%) and the “Treatment-related AE: Dry skin, G3” value [1] was 1 (4) n (%). The “Treatment-related AE: Dry skin, G4” value [1] was 0 n (%), the “Treatment-related AE: Encephalopathy, G1” value [1] was 0 n (%) and the “Treatment-related AE: Encephalopathy, G2” value [1] was 0 n (%). For the same compound, the “Treatment-related AE: Encephalopathy, G3” value [1] was 0 n (%), the “Treatment-related AE: Encephalopathy, G4” value [1] was 0 n (%) and the “Treatment-related AE: Erythema, G1” value [1] was 2 (8) n (%). The “Treatment-related AE: Erythema, G2” value [1] was 0 n (%), the “Treatment-related AE: Erythema, G3” value [1] was 0 n (%) and the “Treatment-related AE: Erythema, G4” value [1] was 0 n (%). For the same compound, the “Treatment-related AE: Fatigue, G1” value [1] was 6 (23) n (%), the “Treatment-related AE: Fatigue, G2” value [1] was 0 n (%) and the “Treatment-related AE: Fatigue, G3” value [1] was 0 n (%). The “Treatment-related AE: Fatigue, G4” value [1] was 0 n (%), the “Treatment-related AE: Headache, G1” value [1] was 3 (12) n (%) and the “Treatment-related AE: Headache, G2” value [1] was 2 (8) n (%). The “Treatment-related AE: Headache, G3” value [1] was 0 n (%), the “Treatment-related AE: Headache, G4” value [1] was 0 n (%) and the “Treatment-related AE: Nausea, G1” value [1] was 4 (15) n (%). For the same compound, the “Treatment-related AE: Nausea, G2” value [1] was 0 n (%), the “Treatment-related AE: Nausea, G3” value [1] was 0 n (%) and the “Treatment-related AE: Nausea, G4” value [1] was 0 n (%). For the same compound, the “Treatment-related AE: Paronychia, G1” value [1] was 2 (8) n (%), the “Treatment-related AE: Paronychia, G2” value [1] was 1 (4) n (%) and the “Treatment-related AE: Paronychia, G3” value [1] was 1 (4) n (%). The “Treatment-related AE: Paronychia, G4” value [1] was 0 n (%), the “Treatment-related AE: Rash, G1” value [1] was 2 (8) n (%) and the “Treatment-related AE: Rash, G2” value [1] was 0 n (%). For the same compound, the “Treatment-related AE: Rash, G3” value [1] was 0 n (%), the “Treatment-related AE: Rash, G4” value [1] was 0 n (%) and the “Treatment-related AE: Transaminases increased, G1” value [1] was 0 n (%). For the same compound, the “Treatment-related AE: Transaminases increased, G2” value [1] was 0 n (%), the “Treatment-related AE: Transaminases increased, G3” value [1] was 1 (4) n (%) and the “Treatment-related AE: Transaminases increased, G4” value [1] was 0 n (%). For the same compound, the “Treatment-related AE: Vomiting, G1” value [1] was 2 (8) n (%), the “Treatment-related AE: Vomiting, G2” value [1] was 0 n (%) and the “Treatment-related AE: Vomiting, G3” value [1] was 0 n (%). For the same compound, the “Treatment-related AE: Vomiting, G4” value [1] was 0 n (%), the “Treatment-related AE: Weight increased, G1” value [1] was 0 n (%) and the “Treatment-related AE: Weight increased, G2” value [1] was 0 n (%). The “Treatment-related AE: Weight increased, G3” value [1] was 0 n (%), the “Treatment-related AE: Weight increased, G4” value [1] was 0 n (%) and the “Any treatment-related AE, G1” value [2] was 7 (39) n (%). For the same compound, the “Any treatment-related AE, G2” value [2] was 5 (28) n (%), the “Any treatment-related AE, G3” value [2] was 4 (22) n (%) and the “Any treatment-related AE, G4” value [2] was 0 n (%). For the same compound, the “Treatment-related AE: ALT increased, G1” value [2] was 1 (6) n (%), the “Treatment-related AE: ALT increased, G2” value [2] was 0 n (%) and the “Treatment-related AE: ALT increased, G3” value [2] was 0 n (%). The “Treatment-related AE: ALT increased, G4” value [2] was 0 n (%), the “Treatment-related AE: AST increased, G1” value [2] was 1 (6) n (%) and the “Treatment-related AE: AST increased, G2” value [2] was 0 n (%). The “Treatment-related AE: AST increased, G3” value [2] was 0 n (%), the “Treatment-related AE: AST increased, G4” value [2] was 0 n (%) and the “Treatment-related AE: Abdominal pain, G1” value [2] was 4 (22) n (%). For the same compound, the “Treatment-related AE: Abdominal pain, G2” value [2] was 0 n (%), the “Treatment-related AE: Abdominal pain, G3” value [2] was 0 n (%) and the “Treatment-related AE: Abdominal pain, G4” value [2] was 0 n (%). For the same compound, the “Treatment-related AE: Anemia, G1” value [2] was 1 (6) n (%), the “Treatment-related AE: Anemia, G2” value [2] was 0 n (%) and the “Treatment-related AE: Anemia, G3” value [2] was 0 n (%). For the same compound, the “Treatment-related AE: Anemia, G4” value [2] was 0 n (%), the “Treatment-related AE: Asthenia, G1” value [2] was 0 n (%) and the “Treatment-related AE: Asthenia, G2” value [2] was 0 n (%). The “Treatment-related AE: Asthenia, G3” value [2] was 0 n (%), the “Treatment-related AE: Asthenia, G4” value [2] was 0 n (%) and the “Treatment-related AE: Blood CPK increased, G1” value [2] was 0 n (%). The “Treatment-related AE: Blood CPK increased, G2” value [2] was 1 (6) n (%), the “Treatment-related AE: Blood CPK increased, G3” value [2] was 0 n (%) and the “Treatment-related AE: Blood CPK increased, G4” value [2] was 0 n (%). For the same compound, the “Treatment-related AE: Chorioretinopathy, G1” value [2] was 0 n (%), the “Treatment-related AE: Chorioretinopathy, G2” value [2] was 0 n (%) and the “Treatment-related AE: Chorioretinopathy, G3” value [2] was 0 n (%). For the same compound, the “Treatment-related AE: Chorioretinopathy, G4” value [2] was 0 n (%), the “Treatment-related AE: Constipation, G1” value [2] was 3 (17) n (%) and the “Treatment-related AE: Constipation, G2” value [2] was 0 n (%). The “Treatment-related AE: Constipation, G3” value [2] was 0 n (%), the “Treatment-related AE: Constipation, G4” value [2] was 0 n (%) and the “Treatment-related AE: Decreased appetite, G1” value [2] was 2 (11) n (%). The “Treatment-related AE: Decreased appetite, G2” value [2] was 0 n (%), the “Treatment-related AE: Decreased appetite, G3” value [2] was 1 (6) n (%) and the “Treatment-related AE: Decreased appetite, G4” value [2] was 0 n (%). The “Treatment-related AE: Dermatitis acneiform, G1” value [2] was 0 n (%), the “Treatment-related AE: Dermatitis acneiform, G2” value [2] was 0 n (%) and the “Treatment-related AE: Dermatitis acneiform, G3” value [2] was 0 n (%). For the same compound, the “Treatment-related AE: Dermatitis acneiform, G4” value [2] was 0 n (%), the “Treatment-related AE: Diarrhea, G1” value [2] was 8 (44) n (%) and the “Treatment-related AE: Diarrhea, G2” value [2] was 1 (6) n (%). The “Treatment-related AE: Diarrhea, G3” value [2] was 0 n (%), the “Treatment-related AE: Diarrhea, G4” value [2] was 0 n (%) and the “Treatment-related AE: Dry skin, G1” value [2] was 2 (11) n (%). The “Treatment-related AE: Dry skin, G2” value [2] was 2 (11) n (%), the “Treatment-related AE: Dry skin, G3” value [2] was 0 n (%) and the “Treatment-related AE: Dry skin, G4” value [2] was 0 n (%). The “Treatment-related AE: Encephalopathy, G1” value [2] was 0 n (%) and the “Treatment-related AE: Encephalopathy, G2” value [2] was 0 n (%).
